ChEMBL document CHEMBL1153311, “Inhibitory activity of prostaglandin E2 production by the synthetic 2'-hydroxychalcone analogues: Synthesis and SAR study” (Bioorg Med Chem Lett, 2009)
pIC50: −log10 of the molar value.

Assays:
[1] = system: RAW264.7; assay: Cytotoxicity against mouse RAW264.7 cells assessed as cell viability at 10 uM by MTT assay; assay type: functional; conditions: read-out: Activity
Outline: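 RAW 264.7 mouse macrophage-like cells tested with or without LPS; viability read by MTT assay and reported as percent cell […]; values are the mean of three experiments.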

[2] = target: T1, Prostaglandin G/H synthase 2 (Mus musculus, UniProt Q05769); assay: Inhibition of COX2-mediated PGE2 production in LPS-stimulated mouse RAW264.7 cells by enzyme immunoassay
T1 sequence (Q05769 whole entry): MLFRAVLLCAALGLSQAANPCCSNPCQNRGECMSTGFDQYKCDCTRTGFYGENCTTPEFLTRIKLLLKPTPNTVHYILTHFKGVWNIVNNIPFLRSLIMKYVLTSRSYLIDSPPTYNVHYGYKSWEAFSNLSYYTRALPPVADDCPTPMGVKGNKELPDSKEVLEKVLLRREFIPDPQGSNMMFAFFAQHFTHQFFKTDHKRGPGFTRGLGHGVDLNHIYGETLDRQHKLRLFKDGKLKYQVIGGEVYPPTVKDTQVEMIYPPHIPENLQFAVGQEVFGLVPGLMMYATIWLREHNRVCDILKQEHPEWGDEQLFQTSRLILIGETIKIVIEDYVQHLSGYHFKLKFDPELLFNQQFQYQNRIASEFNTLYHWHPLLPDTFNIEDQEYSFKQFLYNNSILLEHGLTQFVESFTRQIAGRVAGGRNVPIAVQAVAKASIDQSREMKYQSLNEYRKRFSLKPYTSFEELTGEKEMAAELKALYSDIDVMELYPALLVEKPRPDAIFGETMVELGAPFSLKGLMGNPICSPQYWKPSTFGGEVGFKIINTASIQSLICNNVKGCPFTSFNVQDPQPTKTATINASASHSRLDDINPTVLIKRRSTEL

[3] = target: T2, Prostaglandin G/H synthase 2 (Homo sapiens, UniProt P35354); assay: Inhibition of COX2
T2 sequence (P35354 whole entry): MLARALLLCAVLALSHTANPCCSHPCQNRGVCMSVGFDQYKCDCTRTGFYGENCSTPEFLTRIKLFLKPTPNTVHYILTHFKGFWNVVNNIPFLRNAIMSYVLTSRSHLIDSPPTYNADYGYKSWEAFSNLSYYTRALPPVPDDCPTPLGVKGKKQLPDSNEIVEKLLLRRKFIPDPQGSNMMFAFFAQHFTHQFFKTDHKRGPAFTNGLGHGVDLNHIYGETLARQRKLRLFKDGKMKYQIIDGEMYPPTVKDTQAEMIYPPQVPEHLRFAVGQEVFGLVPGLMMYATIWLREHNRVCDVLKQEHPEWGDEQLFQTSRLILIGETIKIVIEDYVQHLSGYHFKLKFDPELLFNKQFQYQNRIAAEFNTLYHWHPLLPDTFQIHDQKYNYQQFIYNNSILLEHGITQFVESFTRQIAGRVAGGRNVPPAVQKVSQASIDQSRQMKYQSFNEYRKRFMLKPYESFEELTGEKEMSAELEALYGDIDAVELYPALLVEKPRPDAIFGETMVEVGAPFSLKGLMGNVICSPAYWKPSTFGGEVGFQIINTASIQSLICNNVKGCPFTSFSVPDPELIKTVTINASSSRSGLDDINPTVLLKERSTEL
Outline: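 RAW 264.7 mouse macrophage cells were plated at 2 × 10⁵ cells/well and treated with LPS for 24 h to induce COX-2, then washed. Compounds in DMSO were added in fresh medium containing arachidonic acid for 2 h. PGE₂ released into the medium was measured by EIA, and inhibition was expressed as the mean of three experiments.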

Structure (SMILES) | viability at 10 µM [1] | pIC50 [2] | pIC50 [3]
COc1ccc(/C=C/C(=O)c2ccccc2O)c(OC)c1 | 107% | – | –
O=C(/C=C/c1ccc(Cl)cc1)c1ccccc1O | 141% | – | –
COc1ccc(/C=C/C(=O)c2ccccc2O)cc1 | 115% | – | –
O=C(/C=C/c1ccc(OCc2ccccc2)cc1)c1ccccc1O | 99% | 5.39 | –
CSc1ccc(/C=C/C(=O)c2ccccc2O)cc1 | 85% | – | –
O=C(/C=C/c1ccc2c(c1)OCO2)c1ccccc1O | 118% | – | –
COc1ccc(/C=C/C(=O)c2ccccc2O)cc1OCc1ccccc1 | 102% | – | –
Cc1ccc(/C=C/C(=O)c2ccccc2O)cc1 | 152% | – | –
O=C(/C=C/c1ccc(OCc2ccccc2)c(OCc2ccccc2)c1)c1ccccc1O | 103% | 5.34 | –
O=C(/C=C/c1ccc(-c2ccccc2)cc1)c1ccccc1O | 135% | – | –
O=C(/C=C/c1cccc(Br)c1)c1ccccc1O | 90% | – | –
O=C(/C=C/c1ccc(Cl)c(Cl)c1)c1ccccc1O | 155% | – | –
O=C(/C=C/c1ccc(OC(F)(F)F)cc1)c1ccccc1O | 87% | – | –
COc1ccc(/C=C/C(=O)c2ccccc2O)cc1Br | 159% | – | –
COc1cccc(/C=C/C(=O)c2ccccc2O)c1OC | 93% | 5.42 | –
CC(=O)c1cc(C(C)=O)c2c(=O)cc(-c3ccccc3)oc2c1 | – | – | 5.57
COc1cc(/C=C/C(=O)c2ccccc2O)cc(OC)c1OC | 65% | 5.21 | –
O=C(/C=C/c1ccc(Br)cc1)c1ccccc1O | 162% | – | –
O=C(/C=C/c1ccccc1)c1ccccc1O [2'-HYDROXYCHALCONE] | 119% | – | –
CS(=O)(=O)Nc1ccc([N+](=O)[O-])cc1OC1CCCCC1 [NS-398] | 104% | – | –
COc1c(O)cc(O)c2c(=O)cc(-c3ccccc3)oc12 [WOGONIN] | 111% | 5.97 | –
